Values after ≈ are worked out from the molar mass of the structure shown.
What was measured:
COX-1 (ovine) = target: T1, COX-1 (ovine) (Ovis aries, UniProt P05979); assay: COX Fluorescent Inhibitor Screening Assay, COX-1; format: biochemical
T1 sequence (P05979 25-600): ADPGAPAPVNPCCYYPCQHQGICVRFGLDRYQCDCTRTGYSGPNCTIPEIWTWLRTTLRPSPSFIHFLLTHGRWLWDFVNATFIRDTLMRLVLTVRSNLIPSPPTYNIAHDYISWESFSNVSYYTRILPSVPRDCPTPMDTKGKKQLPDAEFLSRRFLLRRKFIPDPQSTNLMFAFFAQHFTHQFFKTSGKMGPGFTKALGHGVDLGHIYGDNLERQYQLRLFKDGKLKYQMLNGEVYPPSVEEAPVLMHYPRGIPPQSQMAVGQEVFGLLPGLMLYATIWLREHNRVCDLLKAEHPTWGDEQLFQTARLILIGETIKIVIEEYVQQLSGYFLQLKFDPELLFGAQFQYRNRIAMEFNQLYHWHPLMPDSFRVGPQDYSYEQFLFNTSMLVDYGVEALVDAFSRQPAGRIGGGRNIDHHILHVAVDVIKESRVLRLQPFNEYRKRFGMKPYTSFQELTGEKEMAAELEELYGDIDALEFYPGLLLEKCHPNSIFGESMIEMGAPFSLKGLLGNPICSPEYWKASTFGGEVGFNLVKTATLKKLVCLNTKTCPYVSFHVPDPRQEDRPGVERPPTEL
Procedure, shortened: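 The kit's peroxidase read-out was used: PGG2 converts ADHP to resorufin, read at excitation 530-540 nm and emission 585-595 nm. Ovine COX-1 was mixed with inhibitor, heme, fluorometric substrate and assay buffer. Arachidonic acid started the reaction, and plates were read exactly 2 min later at room temperature. No-enzyme blanks and no-inhibitor controls were included, and each compound was run in triplicate.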

[1] = In vitro FLS cell toxicity assay; format: cell-based; details: Sprague Dawley, rat
Procedure, shortened: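 FLS cells from adjuvant-arthritic rat joints, in MEM with 10 % fetal calf serum at 37 °C and 5 % CO2, were seeded at 1.0×10^5/well and grown overnight. Cells were treated with six concentrations for 48 h, then given 20 µl MTT (5 mg/ml) for 4 h. Formazan was dissolved in DMSO and A490 read. Viability is relative to untreated cells, in triplicate; IC50 was read from the curves.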

In vitro release profile = format: physicochemical; details: non-gelled solution controls, 37 °C, PBS pH 7.4, dialysis bags
Procedure, shortened: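 Samples of 200 μL at 4 mg/ml (gels, non-gelled conjugate solutions and parent drug) were dialysed (MWCO 800-1000) against PBS pH 7.4 at 37 °C. The 200 μL release medium was sampled and refreshed at set times. Released conjugate was quantified by C18 HPLC (30 °C; acetonitrile/0.1 % TFA gradient; 1.0 mL/min) at 260 nm.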

[2] = tested on: IL-1 and TNFα production by FLS cells; assay: Determination of IL-1 and TNF-α in FLS cell supernatants; format: cell-based, rat; details: 0.355 mg/ml, 48 h, compared with the untreated control group
Procedure, shortened: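 Rat FLS cells, isolated from synovial tissue of adjuvant-arthritic rats, were seeded at 1×10^5/well in MEM with 10 % fetal calf serum (37 °C, 5 % CO2) and grown overnight. They were then exposed to test compound at 0.355 mg/ml for 48 h. Supernatant cytokines were measured by ELISA against untreated cells, in triplicate (n = 3), with one-way ANOVA.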

FLS cells = assay: Apoptosis detection in FLS cells; format: cell-based, rat; details: all at 0.4 mg/ml Ket, 48 h, versus untreated groups
Procedure, shortened: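 FLS cells were taken from arthritis-affected rat joints and grown in MEM with 10 % fetal calf serum at 37 °C under 5 % CO2. Cells were seeded at 1 × 10^6 per well, grown overnight, and exposed to the test compound (0.016-0.71 mg/ml) for 48 h. They were then trypsinised, washed, and resuspended at ∼1×10^6 cells/mL in annexin-binding buffer. Alexa Fluor 488 annexin V and PI were added for 15 min at room temperature before immediate flow cytometry.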

IC50 (COX-1 (ovine)): 5.1 µM
Time of drug release from solution (In vitro release profile): within a few hours
Compound: C[C@H](C(=O)O)c1cccc(C(=O)c2ccccc2)c1 [(S)-Ket, (S)-Ketoprofen]
IC50 at 48 h [1]: 159 µg/mL (≈ 625 µM)
IL-1 production by FLS cells [2]: trace amounts
TNFα production by FLS cells [2]: comparatively lower amount
Extent of apoptosis in FLS cells (FLS cells): greater degree of cell death than untreated groups
